Compound activity: PubChem, several laboratories
Only some compounds are listed: those with a hit (about 12% of all), similar ones and a draw of the others.
Dynein cargo inh – dynein cargo transport inhibition | 3617.4 mouse cells, GR-EGFP nuclear translocation imaging; test concentration mostly 20 µM; stimulated with dexamethasone, 1 µM; stronger effect = lower value | 220,000 tested, 0.47% active | AID 1381 | z-score, hits read low;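 active = plate z-score of nuclear minus cytoplasmic receptor signal below a set negative limit, without overly bright fluorescence or cell loss, cut at about -3.5 in these data, passing the limit was not always enough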;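 also: z-score of nuclear minus cytoplasmic ring GR-EGFP intensity difference per well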
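Buffer or medium: tet-free, stripped-serum medium; Also added: dexamethasone, 1.0 µM final; Technique: high-content fluorescence imaging after fixation; Times: 48 h induction, 1 h compound, 30 min dex at 37 °C; Read-out: per-cell GR-EGFP intensity, nucleus versus surrounding cytoplasmic ring, well-averaged.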
CHOP inhibitor – inhibitors of CHOP induction in ER stress response | CHO-K1 CHOP-promoter luciferase, tunicamycin-induced, 15-18 h | inhibition, % at 10 µM | 220,000 tested, 3.8% active;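 active = compounds that reduced the stress-induced luciferase reporter signal by more than about 70% of percent inhibition, limit read from the data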;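 also: 0% = tunicamycin plus vehicle and 100% = wells without tunicamycin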
L major viab – inhibitors of Leishmania major promastigote growth; Leishmania major promastigotes, resazurin fluorescence viability; inhibition, % at 10 µM; 200,000 tested, 9% active; AID 1063; in the data active = inhibition above about 50%;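 also: promastigotes grown with compound for 44 hours at 28 °C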
b-catenin transl – beta-catenin nuclear translocation modulation. HeLa beta-catenin nuclear translocation, immunofluorescence imaging. nuclear translocation activity, % at 5 µM. 190,000 tested, 0.3% active. AID 1665;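 active = nuclear translocation activity above 50% at 5 µM, with a well cell count of 50 or more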;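 also: per-cell ratio of nuclear to cytoplasmic median beta-catenin stain intensity; plate controls were DMSO negative control for no effect and GSK-3 inhibitor IX positive control for full effect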
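Test system: human HeLa cells, native beta-catenin. Compound dosing: 5 µM primary single dose, 0.1% DMSO, 0.02–20 µM confirmation series. Incubation: compound exposure 24 h at 37°C. Detection: beta-catenin immunostaining with DAPI counterstain, 20x imaging, 6 fields/well. Read-out basis: Nuclear/cytoplasmic beta-catenin signal ratio, % activation.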
Autophagy mod – autophagy modulation, high-content screen; MEF GFP-LC3 puncta imaging; test concentration mostly 10 µM; calls only at 10 µM (by protocol); 190,000 tested, 0.98% active;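 active = percentage of spot-positive cells more than 3 SD above its plate mean, without a fluorescence outlier flag or 80% toxicity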;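 also: spot-positive cell cutoff set from DMSO-treated cells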
MT stabilize HCS – microtubule stabilizers in HeLa cells. HeLa tubulin immunostaining HCS, 24 h; share of cells brighter than vehicle mean+2SD. % tubulin-high responders, % at 10 µM. 200,000 tested, 0.83% active;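 active = plate Z-score above 3 for both tubulin-high and condensed-nucleus cell shares, with cell loss under 80%, at 10 µM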;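 also: anti alpha tubulin signal scored within the nucleus-defined area of each cell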
* = called active by the depositor; i = inactive; . = no result shown; + = active, no number.

SMILES	Dynein cargo inh	CHOP inhibitor	L major viab	b-catenin transl	Autophagy mod	MT stabilize HCS
CCC(C)C(NC(=O)c1ccccc1NC(=O)c1ccccc1)C(=O)N1CCOCC1 (stereo unspecified)	-0.4	42	53*	0	i	1
COc1cc(/C=N/NC(=O)CC23CC4CC(CC(C4)C2)C3)cc(Br)c1OCC(=O)N(C)C	-0.6	42	93*	.	i	1
COc1ccc(C(=O)C[n+]2ccc3c(c2)nc(-c2ccccc2)n3C)cc1	0.3	-5	68*	-2	i	4
COCCN=c1scc(C)n1/N=C/C1CC2C=CC1C2 (stereo unspecified)	0.14	0	7	-1	i	4
O=C1Nc2ccccc2OC1CC(=O)N1CCN(c2cccc(C(F)(F)F)c2)CC1 (stereo unspecified)	0.17	86*	3	.	i	5
Cc1cccc(NS(=O)(=O)c2ccc3c(c2)Cc2cc(S(=O)(=O)Nc4cccc(C)c4C)ccc2-3)c1C	0.066	51	33	-2	i	3
CCOC(=O)C1(CCc2ccccc2)CCN(C(=O)CN2C(=O)CSC2=O)CC1	0.46	4	6	-4	i	3
CCOC(=O)C1C(c2cccnc2)NC(=O)NC1(O)C(F)(F)F (stereo unspecified)	-1	8	-1	-2	i	17*
Cc1ccc(OCC(=O)N/N=C2/SCC(=O)N2Cc2ccccc2)cc1	0.88	-5	67*	-2	i	2
CC(=O)Nc1ccc(NC(=O)C23CC4CC(C2)CC(n2cnc(Br)n2)(C4)C3)cc1	0.24	-1	0	-3	i	6
Clc1ccc(-c2nnnn2-c2ccc(Cl)c(Cl)c2)cc1Cl	0.14	83*	14	.	i	2
CCN(CC)c1ccc(CNc2nc3ccccc3n2CC)cc1	0.58	-9	.	0	.	.
CN1CCc2c(c3c(n2C)CCN(C)[C@@H]3c2cccnc2)[C@H]1c1cccnc1	-1.5	-14	-5	-1	i	2
CCC1CCCCN1C/C=C/c1ccccc1[N+](=O)[O-] (stereo unspecified)	2.5	22	90*	1	i	2
O=C(O)CCn1c(SCc2cccc3ccccc23)nc2ccccc21	-0.00072	18	5	-9	i	2
O=C(NN1C(=O)C2C3c4ccccc4C(c4ccccc43)C2C1=O)c1ccc(Cl)cc1 (stereo unspecified)	0.29	-9	72*	-2	i	3
O=C(c1cccs1)N(Cc1ccco1)c1nc(-c2ccc(F)cc2)cs1	-0.28	15	2	.	i	3
COc1ccc(C(=O)NNC(=O)C(=O)Nc2ccc(C)c(Cl)c2)cc1	2.6	65	33	-2	i	4
Cc1ccccc1N1C(=O)C2C3C=CC(C2C1=O)N(C)C3=O (stereo unspecified)	-0.74	-18	-6	.	i	3
O=C(c1cc2nc(-c3ccccc3)cc(-c3ccccc3)n2n1)N1CCN(C(=O)c2ccco2)CC1	-0.44	53	26	0	i	5
CCCOC(=O)c1ccc(NC(=O)C(=O)NCC2CCCO2)cc1 (stereo unspecified)	0.49	26	55*	-2	i	1
CN(C)c1ccc(C(CNS(=O)(=O)c2ccc3ccccc3c2)c2c[nH]c3ccccc23)cc1 (stereo unspecified)	-0.55	76*	7	-1	i	3
O=C(Nc1ccc(N2CCN(c3ccc(O)cc3)CC2)cc1)Oc1ccccc1	1	-3	4	3	i	18*
COc1ccc(OCC(O)Cn2c(=N)n(CCN3CCOCC3)c3ccccc32)cc1 (stereo unspecified)	-0.54	-5	-5	-4	i	1
Cc1ncc(CN2CCN(Cc3ccccc3)C(CCO)C2)s1 (stereo unspecified)	-0.69	12	-3	0	i	3
SMILES	Dynein cargo inh	CHOP inhibitor	L major viab	b-catenin transl	Autophagy mod	MT stabilize HCS
CC(C)Oc1ccccc1C1Nc2ccccc2C(=O)N1c1ccc2c(c1)OCCO2 (stereo unspecified)	0.022	0	63*	0	i	3
O=C(c1ccccc1F)N(Cc1ccc2c(c1)OCO2)Cc1cc2cc3c(cc2n2nnnc12)OCO3	1.7	5	87*	-1	i	3
O=C(CCl)Nc1ccccc1C(=O)NCc1ccccc1	-0.66	-43	42	-6	i	3
O=c1c2c(nc3c(-c4cccc(Br)c4)c[nH]n13)CCCC2	-1.1	31	100*	-1	i	7
COc1ccc(N(CC(=O)Nc2cc(C)ccc2OC)S(=O)(=O)c2c(C)noc2C)cc1	-0.18	8	26	-1	i	23
Cc1cc(NC(=O)CCC(=O)N(c2ccc(F)cc2)C(C(=O)NC2CCCC2)c2ccncc2)no1 (stereo unspecified)	-0.039	20	-1	.	i	2
NC(=O)C1CCCN(Cc2ccc(Cl)cc2)C1 (stereo unspecified)	1.2	8	79*	1	i	4
COc1ccccc1CNC(=O)CSc1ccc(-c2cccs2)nn1	0.65	3	75*	-2	i	2
CCOC(=O)c1c(N)sc2c1CCC(CC)C2 (stereo unspecified)	-0.88	77*	-3	-2	i	2
c1ccc(Oc2cccc(CN3CCOCC3)c2)cc1	0.058	5	100*	2	i	5
Cc1oc(C)c2c(=O)ccc3c(c12)OC(N)=C(C#N)C3c1ccccc1 (stereo unspecified)	-0.77	13	10	1	+	6
C=CCOC(=O)C1=C(C)NC(=S)NC1/C=C/c1ccccc1 (stereo unspecified)	0.093	51	89*	.	i	2
Cc1ccc(N2C(=O)C3C(c4ccccc4)N4CCCN4C3(C)C2=O)cc1 (stereo unspecified)	0.63	7	-6	-4	i	3
C=CCn1c(COc2ccccc2)nnc1SCc1ccc(C#N)cc1	-0.89	-24	40	-3	i	3
CCCc1nc2sc(C(=O)OCC)c(N)c2c2c1COC(C)(C)C2	0.062	81*	5	1	i	2
COc1ccc(NS(=O)(=O)c2cccc(Cl)c2Cl)cc1S(=O)(=O)N1CCCCC1	0.75	16	2	-1	i	6
N#C/C(=C/c1ccc(N2CCOCC2)o1)c1ccc(Br)cc1	-8.6	26	5	19	+	5
O=C(NCCCn1ccnc1)c1cc2nc(-c3ccc(Br)cc3)cc(C(F)(F)F)n2n1	-0.31	34	99*	3	i	2
Cc1sc(-c2ccncc2)nc1OC(=O)c1ccc(F)cc1F	0.94	56	0	-3	i	4
CCn1c(COc2cccc3cccnc23)nnc1SC(F)F	-0.75	7	83*	-4	i	4
CC(=O)OCCSc1c(-c2ccccc2)c2cc(Cl)ccc2[nH]c1=O	0.12	49	2	3	i	7
CC(=O)NC(Cc1ccc(F)cc1)C(=O)N1CCN(C(=O)NCc2ccccc2)CC1 (stereo unspecified)	1.8	25	-7	-3	i	6
O=c1c2ccccc2nc2n1CC/C2=C/N1CCN(c2cccc(C(F)(F)F)c2)CC1	-0.7	-12	55*	0	i	2
